Experimental data taken from ChEMBL document CHEMBL3822419, “Rational Design of Potent and Selective Inhibitors of an Epoxide Hydrolase Virulence Factor from Pseudomonas aeruginosa” (J Med Chem, 2016).
≈ marks a conversion by molar mass, not a printed value.

How the values were obtained:
[1] = Inhibition of Pseudomonas aeruginosa recombinant His-tagged CFTR inhibitory factor expressed in expressed in Top10 Escherichia coli cells assessed as formation of 6-methoxy-2-naphthaldehyde preincubated for 5 mins followed by addition of CMNGC as substrate measured for 10 mins in presence of BSA by fluorescent-based assay
[2] = system: GH3; test: Cytotoxicity against rat GH3 cells expressing TRE and luciferase gene assessed as cell viability; assay type: cell-based
In short: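 GH3.TRE-Luc cells were seeded in 24-well plates for 24 h, then exposed for 24 h to test chemical in DMSO (0.5% v/v final), with or without T3. Viability per well was taken as total protein by BCA assay. Compounds were tested up to 10 µM.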

[3] = Agonist activity at thyroid hormone receptor in rat GH3 cells expressing TRE measured after 24 hrs in presence of T3 by luciferase reporter gene assay; assay type: cell-based; conditions: GH3, 24 h
In short: (§1)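 GH3.TRE-Luc cells grown in regular growth medium, then seeded into 24-well plates for 24 h. Cells exposed 24 h with or without T3 plus test chemical in DMSO, kept at 0.5% (v/v) in exposure medium. Viability by total protein (BCA assay). Luciferase activity read on lysed cells.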

[4] = Antagonist activity at thyroid hormone receptor in rat GH3 cells expressing TRE at 10 uM measured after 24 hrs in presence of T3 by luciferase reporter gene assay; assay type: cell-based; conditions: GH3, 24 h; in short: as §1
[5] = target: T1, Bifunctional epoxide hydrolase 2 (Homo sapiens, UniProt P34913); test: Inhibition of recombinant human sEH expressed in insect High Five cells preincubated for 5 mins followed by addition of t-DPPO as substrate measured after 10 mins by liquid scintillation counter method; assay type: cell-based, BTI-TN-5B1-4
T1 sequence (P34913 whole entry): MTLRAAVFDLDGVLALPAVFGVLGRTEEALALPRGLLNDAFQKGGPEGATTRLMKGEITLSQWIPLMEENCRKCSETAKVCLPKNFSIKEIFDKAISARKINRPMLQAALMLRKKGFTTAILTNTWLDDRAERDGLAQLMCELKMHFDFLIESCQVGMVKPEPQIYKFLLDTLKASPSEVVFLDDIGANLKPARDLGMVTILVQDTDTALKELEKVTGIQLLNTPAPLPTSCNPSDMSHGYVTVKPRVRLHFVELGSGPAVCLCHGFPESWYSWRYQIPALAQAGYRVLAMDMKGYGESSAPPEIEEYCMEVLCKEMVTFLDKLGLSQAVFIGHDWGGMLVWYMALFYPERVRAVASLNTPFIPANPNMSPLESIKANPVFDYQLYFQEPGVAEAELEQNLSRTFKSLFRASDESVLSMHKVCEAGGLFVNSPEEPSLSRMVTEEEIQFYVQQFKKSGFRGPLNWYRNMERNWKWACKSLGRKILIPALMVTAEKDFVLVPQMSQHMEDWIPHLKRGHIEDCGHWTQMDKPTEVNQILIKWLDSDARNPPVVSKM

[6] = target: T2, Epoxide hydrolase 1 (Homo sapiens, UniProt P07099); test: Inhibition of recombinant human mEH expressed in baculovirus expression system assessed as formation of 6-methoxy-2-naphthaldehyde preincubated for 5 mins followed by addition of CMNGC as substrate by fluorescent-based assay
T2 sequence (P07099 whole entry): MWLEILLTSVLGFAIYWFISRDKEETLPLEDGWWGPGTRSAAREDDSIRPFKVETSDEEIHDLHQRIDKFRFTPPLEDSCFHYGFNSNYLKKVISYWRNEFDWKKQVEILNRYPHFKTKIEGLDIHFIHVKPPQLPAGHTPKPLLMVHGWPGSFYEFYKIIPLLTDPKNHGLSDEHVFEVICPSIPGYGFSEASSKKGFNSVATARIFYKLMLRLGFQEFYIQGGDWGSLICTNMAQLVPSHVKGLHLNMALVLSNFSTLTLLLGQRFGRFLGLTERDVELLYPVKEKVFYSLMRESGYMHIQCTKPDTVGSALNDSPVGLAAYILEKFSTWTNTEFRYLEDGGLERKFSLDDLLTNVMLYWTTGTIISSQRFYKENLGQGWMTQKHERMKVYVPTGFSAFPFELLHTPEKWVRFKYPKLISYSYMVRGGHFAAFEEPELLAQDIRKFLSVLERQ

[7] = system: Liver microsome; test: Half life in human liver microsomes measured after 60 mins in presence of NADPH by LC-MS/MS analysis; assay type: ADME; conditions: 1 h
[8] = Stability in rat GH3 cells expressing TRE and luciferase gene assessed as percentage remaining at 10 uM measured after 24 hrs; assay type: ADME, cell-based; conditions: read-out: Stability
In short: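 Compound at 10 µM initial concentration incubated 24 h with GH3.TRE-Luc cells. Read-out is percentage of compound remaining, given as mean±SD.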

[9] = Equilibrium solubility of the compound in sodium phosphate buffer at pH 7.4 measured after 24 hrs by LC-MS/MS analysis; assay type: physicochemical
[10] = Protein binding in Balb/c mouse plasma at 1 uM by rapid equilibrium dialysis method; assay type: ADME, cell-free
In short: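 Mouse plasma protein binding measured at 1 µM compound by rapid equilibrium dialysis.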

[11] = Cytotoxicity against human CFBE cells at 10 uM by Cytotox 96 non-radioactive cytotoxicity assay; assay type: cell-based
[12] = Stability in human liver microsomes assessed as compound remaining measured after 60 mins in presence of NADPH by LC-MS/MS analysis; assay type: ADME; conditions: read-out: Stability

For `CCOC(=O)CC(=O)Nc1cc(Cl)c(Oc2ccc(O)c(Br)c2)c(Cl)c1`, which IC50 [1] is on record?
Its IC50 is 4.9 µM.

Which IC50 [1] does the source give for `CCC(=O)Nc1cc(Cl)c(Oc2ccc(O)c(-c3ccc(C#N)cc3)c2)c(Cl)c1` here?
Its IC50 is 11.9 µM.

With `CCC(=O)Nc1cc(Cl)c(Oc2ccc(O)c(-c3ccc(C(=O)O)cc3)c2)c(Cl)c1` as the molecule, how does the IC50 [1] read?
The IC50 was 10.5 µM.

With `CCC(=O)Nc1cc(Cl)c(Oc2ccc(O)c(-c3ccc(NC(C)=O)cc3)c2)c(Cl)c1` as the molecule, how does the IC50 [1] read?
Its IC50 is 15.6 µM.

Which IC50 [1] does the source give for `C#Cc1cc(Oc2c(Cl)cc(NC(=O)CC(=O)OCC)cc2Cl)ccc1O` here?
The IC50 was 2.9 µM.

For `CCC(=O)Nc1cc(Cl)c(Oc2ccc(O)c(-c3ccc(C(N)=O)cc3)c2)c(Cl)c1`, which Activity [2] is on record?
Its Activity is “Non-toxic”.

What about the IC50 [1] of the same molecule?
Its IC50 is 0.35 µM.

And the EC50 [3]?
Its EC50 is over 10 µM.

What about the inhibition at 10 µM [4] of the same molecule?
The inhibition at 10 µM was 66%.

What about the IC50 [5] of the same molecule?
Its IC50 is 8.6 µM.

What about the IC50 [6] of the same molecule?
Its IC50 is 17.2 µM.

What about the t1/2 [7] of the same molecule?
Its t1/2 is 15 min.

And the remaining at 24 h, 10 µM [8]?
Its remaining at 24 h, 10 µM is 106%.

And the solubility thermodynamic at 24 h [9]?
The solubility thermodynamic at 24 h was 0.17 µM (≈ 0.0757 µg/mL).

What about the PPB [10] of the same molecule?
Its PPB is over 99%.

And the Activity [11]?
The Activity was “Non-toxic”.

For `CCC(=O)Nc1cc(Cl)c(Oc2ccc(O)c(-c3ccc(S(N)(=O)=O)cc3)c2)c(Cl)c1`, which IC50 [1] is on record?
The IC50 was 2 µM.

Which IC50 [1] does the source give for `CCC(=O)Nc1cc(Cl)c(Oc2ccc(O)c(-c3cccc(C#N)c3)c2)c(Cl)c1` here?
Its IC50 is 0.58 µM.

Which IC50 [1] does the source give for `CCOC(=O)CC(=O)Nc1cc(Cl)c(Oc2ccc(O)c(I)c2)c(Cl)c1` here?
Its IC50 is 3.8 µM.

Which IC50 [1] does the source give for `CC(=O)Nc1cc(Br)c(Oc2ccc(O)c(C(C)C)c2)c(Br)c1` here?
The IC50 was 8.8 µM.

Which IC50 [1] does the source give for `CCOC(=O)CC(=O)Nc1cc(Br)c(Oc2ccc(OC)c(C(C)C)c2)c(Br)c1` here?
The IC50 was over 25 µM.

For `CCOC(=O)CC(=O)Nc1cc(Br)c(Oc2cccc(C(C)C)c2)c(Br)c1`, which IC50 [1] is on record?
Its IC50 is over 50 µM.

For `CCOC(=O)CC(=O)Nc1cc(Cl)c(Oc2ccc(O)cc2)c(Cl)c1`, which IC50 [1] is on record?
Its IC50 is over 50 µM.

For `CCOC(=O)CC(=O)Nc1cc(Cl)c(Oc2ccc(O)c(C(F)(F)F)c2)c(Cl)c1`, which IC50 [1] is on record?
The IC50 was 3 µM.

With `CCC(=O)Nc1cc(Cl)c(Oc2ccc(O)c(-c3ccc(C(=O)NC)cc3)c2)c(Cl)c1` as the molecule, how does the IC50 [1] read?
The IC50 was 1.7 µM.

For `CCOC(=O)CC(=O)Nc1cc(Cl)c(Oc2ccc(O)c(C(C)C)c2)c(Cl)c1`, which IC50 [1] is on record?
The IC50 was 3.8 µM.

Which IC50 [1] does the source give for `CCC(=O)Nc1cc(Br)c(Oc2ccc(O)c(C(C)C)c2)c(Br)c1` here?
Its IC50 is 7.5 µM.

With `CCC(=O)Nc1cc(Cl)c(Oc2ccc(O)c(-c3ccccc3)c2)c(Cl)c1` as the molecule, how does the IC50 [1] read?
The IC50 was 1.4 µM.

What about the remaining at 1 h [12] of the same molecule?
The remaining at 1 h was 63%.

For `CCOC(=O)CCC(=O)Nc1cc(Br)c(Oc2ccc(O)c(C(C)C)c2)c(Br)c1`, which IC50 [1] is on record?
The IC50 was 5.5 µM.

With `CCCCCCCCCSC(C)C(N)=O` (configuration not stated) as the molecule, how does the IC50 [6] read?
The IC50 was 6 µM.

For `CCC(=O)Nc1cc(Cl)c(Oc2ccc(O)c(-c3ccc(C(C)=O)cc3)c2)c(Cl)c1`, which IC50 [1] is on record?
Its IC50 is 0.35 µM.

And the EC50 [3]?
The EC50 was over 10 µM.

And the inhibition at 10 µM [4]?
Its inhibition at 10 µM is 33%.

And the IC50 [5]?
The IC50 was 7.7 µM.

And the IC50 [6]?
Its IC50 is 97.8 µM.

What about the t1/2 [7] of the same molecule?
The t1/2 was 5.7 min.

What about the remaining at 24 h, 10 µM [8] of the same molecule?
Its remaining at 24 h, 10 µM is 74%.

And the solubility thermodynamic at 24 h [9]?
The solubility thermodynamic at 24 h was under 0.04 µM.

And the PPB [10]?
Its PPB is over 99%.

For `CCC(=O)Nc1cc(Cl)c(Oc2ccc(O)c(-c3ccc(NC(N)=O)cc3)c2)c(Cl)c1`, which Activity [2] is on record?
Its Activity is “Non-toxic”.

What about the IC50 [1] of the same molecule?
The IC50 was 0.29 µM.

And the EC50 [3]?
The EC50 was over 10 µM.

What about the inhibition at 10 µM [4] of the same molecule?
The inhibition at 10 µM was 28%.

And the IC50 [5]?
Its IC50 is 7.5 µM.

What about the IC50 [6] of the same molecule?
The IC50 was 26.3 µM.

What about the t1/2 [7] of the same molecule?
The t1/2 was 29 min.

What about the remaining at 24 h, 10 µM [8] of the same molecule?
Its remaining at 24 h, 10 µM is 103%.

And the solubility thermodynamic at 24 h [9]?
Its solubility thermodynamic at 24 h is 21 µM (≈ 9.67 µg/mL).

What about the PPB [10] of the same molecule?
The PPB was over 99%.

What about the Activity [11] of the same molecule?
The Activity was “Non-toxic”.

With `CCC(=O)Nc1cc(Cl)c(Oc2ccc(O)c(-c3cccc(C(N)=O)c3)c2)c(Cl)c1` as the molecule, how does the IC50 [1] read?
Its IC50 is 0.46 µM.

For `CC(C)c1cc(Oc2c(Br)cc(NC(=O)CCC(=O)O)cc2Br)ccc1O`, which IC50 [1] is on record?
The IC50 was 3.2 µM.

With `CCOC(=O)CC(=O)Nc1cc(Cl)c(Oc2ccc(O)cc2Br)c(Cl)c1` as the molecule, how does the IC50 [1] read?
Its IC50 is 29.3 µM.

With `CC(C)c1cc(Oc2c(Br)cc(N)cc2Br)ccc1O` as the molecule, how does the IC50 [1] read?
Its IC50 is 9.7 µM.

With `CCOC(=O)CC(=O)Nc1cc(Br)c(Oc2ccc(O)c(C(C)C)c2)c(Br)c1` as the molecule, how does the IC50 [1] read?
Its IC50 is 6.7 µM.

With `CCOC(=O)CC(=O)Nc1ccc(Oc2ccc(O)c(C(C)C)c2)c(Cl)c1` as the molecule, how does the IC50 [1] read?
Its IC50 is 11.6 µM.
